Screening data (PubChem BioAssay)
CHOP inhibitor – inhibitors of CHOP induction in ER stress response; 220,000 tested, 3.8% active; inhibition, % at 10 µM; CHO-K1 CHOP-promoter luciferase, tunicamycin-induced, 15-18 h; AID 2732;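 active = compounds that reduced the stress-induced luciferase reporter signal by more than about 70% of percent inhibition, limit read from the data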;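 also: 0% = tunicamycin plus vehicle and 100% = wells without tunicamycin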
Hsp70 activator – transcriptional activators of Hsp70; 200,000 tested, 0.04% active; HeLa Hsp70 promoter luciferase reporter, luminescence; scaled: vehicle 0, proteasome-inhibitor control 100%; activation, % at 10 µM;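 active = activation above the mean across all tested compounds plus 3 SD, cutoff set per campaign, cut at about 5.5% in these data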;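 also: 100% = MG132 at 30 µM as the positive control and 0% = DMSO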
S1P3 antagonist – antagonists of human S1P3 receptor; CHO S1P3 NFAT-BLA reporter, FRET fluorescence, antagonist mode; inhibition, % at 4.98 µM; Q99500; 170,000 tested, 0.27% active;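 active = inhibition above the plate cutoff, the mean inhibition of test wells on that plate plus 3 SD, cut at about 28% in these data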;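 also: cells challenged with S1P at its EC80 of 0.8 µM; blue over green emission ratio from cleaved BLA substrate after 4 h stimulation; 0% = S1P-stimulated wells and 100% = unstimulated DMSO-only wells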
Mdm2 ligase inh – Mdm2 E3 ligase (human) inhibition. signal enhancement, % at 5 µM. cell-based MDM2 ubiquitination luciferase reporter, 2 h; 0 = plate control, 100 = twice control, blank-subtracted. Q00987. 210,000 tested, 0.11% active;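 active = signal enhancement of 30% or more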;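 also: luminescence tracks abundance of the self-degrading MDM2-luciferase fusion protein; higher signal means inhibition of MDM2 E3 ligase activity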
Target sequence (Q00987 whole entry, looked up, the tested form may be a part): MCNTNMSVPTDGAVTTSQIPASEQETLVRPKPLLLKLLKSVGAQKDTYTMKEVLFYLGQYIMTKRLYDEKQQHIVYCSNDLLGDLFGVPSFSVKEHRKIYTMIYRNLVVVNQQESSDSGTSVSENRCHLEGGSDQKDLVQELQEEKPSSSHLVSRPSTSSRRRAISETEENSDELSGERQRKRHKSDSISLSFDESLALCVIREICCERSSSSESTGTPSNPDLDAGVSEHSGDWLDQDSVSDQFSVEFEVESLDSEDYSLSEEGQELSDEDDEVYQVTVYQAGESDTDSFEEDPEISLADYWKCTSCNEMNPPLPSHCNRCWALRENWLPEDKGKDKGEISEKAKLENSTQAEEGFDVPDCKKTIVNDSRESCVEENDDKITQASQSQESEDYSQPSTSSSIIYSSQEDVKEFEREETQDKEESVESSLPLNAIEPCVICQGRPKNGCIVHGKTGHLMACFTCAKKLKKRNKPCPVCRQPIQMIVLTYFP
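Buffer or medium: Cells held in DMEM | Assay system: Stable mammalian line carrying autodegrading MDM2–luciferase fusion reporter | Quantity: 2000 cells/well | Times: 4 h settle plus 2 h compound, 37 °C | Doses: One concentration, 5 µM, with 0.2% DMSO | Technique: Luminescence with SteadyLite reagent, 15 min at room temperature | Benchmarks: Plate controls and plate blanks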
* marks the source's active call; other numbers are inactive results; · = no result given. The list is not random: actives were taken first. Their share in the collection is about 4%.

SMILES	CHOP inhibitor	Hsp70 activator	S1P3 antagonist	Mdm2 ligase inh
O=C(/C=C/c1ccccc1)NC(=S)Nc1ccc2c3c(cccc13)CC2	75*	0	-3	-1
CCOc1cc(CNCCc2ccc(S(N)(=O)=O)cc2)ccc1OCc1ccc(Cl)cc1	89*	0	·	-18
O=S1(=O)N=C(N(Cc2cccs2)c2ccc(O)cc2)c2ccccc21	16	0	-2	-9
Cc1nc(N2CCOCC2)nc(OC(C)C)c1[N+](=O)[O-]	84*	0	-9	1
O=C(Oc1oc(-c2ccco2)nc1C=Nc1ccccc1)c1ccco1	-20	0	·	1
CCOc1cccc2cc(-c3cn4cc(C)ccc4n3)c(=O)oc12	83*	-1	15	-44
COc1ccc(NC(=O)NC23CC4(C)CC(C)(CC(C)(C4)C2)C3)cc1	70*	0	-2	-10
COc1ccc(Br)cc1CNC(=O)CCNC(=O)Cn1ccc2ccccc2c1=O	29	0	-2	0
CCCc1cc(-c2n[nH]c(C)c2-c2ccc(C(=O)OCC)o2)c(O)cc1O	71*	0	·	-19
Cc1ccc(-c2nn(-c3ccccc3)cc2NC(=O)CCl)cc1	104*	0	-3	-39
COc1cc(CNC2CCCC2)cc(Cl)c1OCc1ccccc1F	79*	0	·	1
Cc1ccc(S(=O)(=O)/N=C(/Nc2ccc3[nH]c(=O)[nH]c3c2)c2ccc(F)cc2)cc1	4	0	2	-23
Cc1cc(O)c(C(C)C)cc1C1(c2cc(C(C)C)c(O)cc2C)OC(=O)c2ccccc21	106*	·	6	·
O=C(c1ccccc1)N1CCN(CC2CC=CCC2)CC1 (configuration not stated)	79*	0	11	-8
Cc1ccc(C(=O)Nc2cccc(C(F)(F)F)c2)cc1NC(=O)c1cnnc2ccccc12	89*	·	·	15
CC(C)(C)N=C1C([N+](=O)[O-])=CC=C2C1=NC1(CCCCC1)N2O	-8	0	11	0
CCS(=O)(=O)N1Cc2ccccc2CC1C(=O)OCC(=O)Nc1ccc(C)cc1 (configuration not stated)	20	0	22	-4
Cc1cccnc1NC(=O)C(C)N1C(=O)c2ccccc2C1=O (configuration not stated)	-12	·	10	-18
CC1C/C(=C/c2ccco2)C(=O)/C(=C/c2ccco2)C1 (configuration not stated)	-10	0	6	-3
CC1(C)CC(C#N)(N2CCOCC2)CCO1 (configuration not stated)	9	0	-29	2
Cc1cc(NC(=O)CSc2nccn2C)n(-c2ccccc2)n1	4	·	-3	-11
CCOc1ccccc1Nc1nc(-c2sc(NC(=O)c3ccccc3)nc2C)cs1	32	0	·	-10
COc1cc(/C=N/NC(=O)C(=O)NCc2ccco2)cc(Cl)c1O	-2	·	-9	-14
CCOc1ccc2nc(NCCNC(=O)Nc3ccccc3)c(C#N)cc2c1	83*	0	0	-6
CNC(=O)[C@H]1O[C@@H](n2cnc3c(NCc4ccc(N)cc4)ncnc32)C(O)[C@H]1O (some centres not stated)	-28	·	·	·
SMILES	CHOP inhibitor	Hsp70 activator	S1P3 antagonist	Mdm2 ligase inh
COc1ccc(S(=O)(=O)NCCSCc2cccc(C)c2)cc1Br	85*	0	·	0
Cc1c(C)n(CC(O)CNc2ccccc2)c2ccccc12 (configuration not stated)	90*	0	-3	-14
O=[N+]([O-])C1=CC=C2C(=NC3(CCCCC3)N2O)C1=NCCc1ccccc1	40	0	-13	31*
COc1cc(NC(=O)c2c(F)cccc2F)c(Cl)cc1Cl	10	0	-6	-6
Cc1noc(C)c1COc1ccc(C(=O)OCC(=O)NCCN2C(=O)CSC2=O)cc1	14	0	-7	-9
COc1ccc(Br)cc1[C@H]1[C@H]2C=CC[C@@H](C)[C@@H]2C(=O)N1Cc1ccccc1	75*	·	·	-31
